7 molecules from ChEMBL document CHEMBL1147937, “Kinesin spindle protein (KSP) inhibitors. Part V: discovery of 2-propylamino-2,4-diaryl-2,5-dihydropyrroles as potent, water-soluble KSP inhibitors, and modulation of their basicity by beta-fluorination to overcome cellular efflux by P-glycoprotein” (Bioorg Med Chem Lett, 2007) can be followed below.

Data set [1] concerns the target T1, Kinesin-like protein KIF11 (Homo sapiens, UniProt P52732).
T1 sequence (P52732 whole entry): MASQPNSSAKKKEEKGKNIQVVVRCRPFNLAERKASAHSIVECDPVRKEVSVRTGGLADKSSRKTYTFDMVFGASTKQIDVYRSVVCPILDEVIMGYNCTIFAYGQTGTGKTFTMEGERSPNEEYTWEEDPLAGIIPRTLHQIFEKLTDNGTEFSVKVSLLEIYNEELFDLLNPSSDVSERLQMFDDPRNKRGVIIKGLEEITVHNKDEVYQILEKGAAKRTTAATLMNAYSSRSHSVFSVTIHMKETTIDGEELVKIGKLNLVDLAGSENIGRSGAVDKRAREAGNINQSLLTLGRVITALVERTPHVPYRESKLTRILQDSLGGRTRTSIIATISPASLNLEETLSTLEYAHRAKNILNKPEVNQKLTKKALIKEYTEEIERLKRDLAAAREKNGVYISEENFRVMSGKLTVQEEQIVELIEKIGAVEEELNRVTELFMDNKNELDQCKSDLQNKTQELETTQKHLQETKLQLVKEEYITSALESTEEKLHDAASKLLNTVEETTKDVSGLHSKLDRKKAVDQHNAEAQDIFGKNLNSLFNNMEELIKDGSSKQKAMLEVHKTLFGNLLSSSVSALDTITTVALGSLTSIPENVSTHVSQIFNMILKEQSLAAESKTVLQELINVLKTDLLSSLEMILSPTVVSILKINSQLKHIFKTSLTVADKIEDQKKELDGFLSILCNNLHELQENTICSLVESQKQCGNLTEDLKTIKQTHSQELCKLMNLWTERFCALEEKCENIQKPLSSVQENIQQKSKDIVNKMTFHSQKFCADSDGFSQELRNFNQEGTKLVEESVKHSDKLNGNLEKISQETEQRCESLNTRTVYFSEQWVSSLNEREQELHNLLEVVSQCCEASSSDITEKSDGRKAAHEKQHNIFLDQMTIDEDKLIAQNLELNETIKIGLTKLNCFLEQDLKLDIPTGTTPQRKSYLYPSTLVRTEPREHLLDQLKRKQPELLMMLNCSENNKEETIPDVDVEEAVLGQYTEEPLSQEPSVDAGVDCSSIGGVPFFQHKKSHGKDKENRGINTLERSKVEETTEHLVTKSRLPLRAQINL
Kind of data set: Inhibition of KSP.

Data set [2] can be described thus: Partition coefficient, log P of the compound. The format is physicochemical. To be noted: octanol/water.
Data set [3] is described as follows: Ratio of IC50 for human KBV1 cells to human KB31 cells after 16 hrs. To be noted: KBV1 cells and KB31 cells, read-out: Ratio IC50. The format is cell-based. The gist of the method:
(§1)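 IC50 for induction of G2/M (mitotic) block was determined in two human epidermoid carcinoma lines: parental KB-3-1, which lacks Pgp, and KB-V-1. KB-V-1 was derived by culturing KB-3-1 with vinblastine and highly overexpresses Pgp. The MDR ratio is the quotient of the KB-V-1 IC50 over the KB-3-1 IC50.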

Data set [4] can be described thus: Dissociation constant, pKa of the compound. Type of data set: physicochemical. The gist of the method: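 Ionization constant measured with an automated pKa titrator; the value is the average of n = 3 determinations.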
Data set [5] can be described thus: Solubility in 0.1 M citrate at pH 4.0. The format is physicochemical. As to conditions: 0.1 M citrate buffer. The gist of the method: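 Aqueous solubility measured on the free-base form in 0.1 M citrate, with an initial pH of 4.0.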
In data set [6] the target is Voltage-gated inwardly rectifying potassium channel KCNH2 (Homo sapiens, UniProt Q12809). Kind of data set: Inhibition of hERG expressed in CHO cells by cell voltage clamp assay. Type of data set: toxicity, cell-based. In general terms: The hERG channel carries a current that helps repolarise heart muscle cells.
Sequence of Voltage-gated inwardly rectifying potassium channel KCNH2 (Q12809 whole entry): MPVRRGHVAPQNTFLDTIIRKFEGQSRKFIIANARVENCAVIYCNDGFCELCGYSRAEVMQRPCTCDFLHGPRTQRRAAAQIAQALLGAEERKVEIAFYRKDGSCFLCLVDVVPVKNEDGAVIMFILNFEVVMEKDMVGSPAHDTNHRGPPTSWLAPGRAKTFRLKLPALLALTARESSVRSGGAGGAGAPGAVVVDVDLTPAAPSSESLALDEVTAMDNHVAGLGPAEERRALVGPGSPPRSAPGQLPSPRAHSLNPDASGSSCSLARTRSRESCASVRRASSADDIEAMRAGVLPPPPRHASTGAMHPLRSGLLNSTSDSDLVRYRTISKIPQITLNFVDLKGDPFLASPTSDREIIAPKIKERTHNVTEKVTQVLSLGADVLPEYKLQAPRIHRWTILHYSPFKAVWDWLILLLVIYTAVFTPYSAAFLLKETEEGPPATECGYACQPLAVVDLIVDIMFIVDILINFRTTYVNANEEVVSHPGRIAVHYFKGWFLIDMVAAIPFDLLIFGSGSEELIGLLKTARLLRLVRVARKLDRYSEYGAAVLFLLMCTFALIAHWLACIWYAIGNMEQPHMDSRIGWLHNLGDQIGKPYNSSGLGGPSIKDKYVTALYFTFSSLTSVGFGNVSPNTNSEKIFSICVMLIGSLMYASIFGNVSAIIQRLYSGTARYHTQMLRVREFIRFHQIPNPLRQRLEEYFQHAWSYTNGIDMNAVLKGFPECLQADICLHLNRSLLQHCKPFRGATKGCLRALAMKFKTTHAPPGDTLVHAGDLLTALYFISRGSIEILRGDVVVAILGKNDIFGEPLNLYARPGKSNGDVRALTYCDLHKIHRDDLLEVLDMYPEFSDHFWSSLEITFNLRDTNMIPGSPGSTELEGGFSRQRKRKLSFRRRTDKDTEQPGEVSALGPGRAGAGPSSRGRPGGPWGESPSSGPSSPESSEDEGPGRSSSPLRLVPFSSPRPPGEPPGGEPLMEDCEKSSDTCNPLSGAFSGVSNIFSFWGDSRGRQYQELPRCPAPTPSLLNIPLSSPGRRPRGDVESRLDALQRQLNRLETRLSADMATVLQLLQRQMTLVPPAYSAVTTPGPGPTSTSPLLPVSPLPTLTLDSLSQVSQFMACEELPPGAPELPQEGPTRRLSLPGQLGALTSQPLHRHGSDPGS
For data set [7], the system named is MDR1. Kind of data set: Efflux ratio of permeability from basolateral to apical over apical to basolateral side of the […] cell transfected with MDR1 by monolayer transport assay. Type of data set: ADME, cell-based. As to conditions: LLC-PK1. The gist of the method:
(§2)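 Monolayer transport assay in LLC-PK1 cells transfected with the human MDR1 gene. The efflux ratio is basolateral-to-apical over apical-to-basolateral transport. Passive permeability is reported in 10^-6 cm/s.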

In data set [8] the target is T1, Kinesin-like protein KIF11. The experiment in a line: Inhibition of KSP in KB31 cells. Type of data set: cell-based. In outline: as §1
Data set [9] concerns the target T1, Kinesin-like protein KIF11. Kind of data set: Inhibition of KSP in KBV1 cells overexpressing Pgp. The format is cell-based. In outline: as §1
Data set [10] deals with MDR1. Kind of data set: Permeability across LLCPK1 cells expressing MDR1 gene. The format is ADME, cell-based. To be noted: human, LLC-PK1; read-out: permeability. In outline:
as §2

Bounds are passed on as bounds.

For orientation: IC50 means the concentration at which inhibition is half-maximal. Low readings indicate higher potency, high ones lower potency. The term logP denotes the decadic logarithm of the partition coefficient of the neutral form, usually between octanol and water. A low value points to a more hydrophilic compound. What is called pKa is the negative logarithm of the acid dissociation constant. A word on the solubility: it is the concentration that dissolves in the medium under given conditions. As usually defined, the efflux ratio is a quotient of directional permeabilities that is used to spot active efflux.

`CN(C)C(=O)N1CC(c2cc(F)ccc2F)=C[C@@]1(CCCNCC(F)F)c1ccccc1`: the IC50 in data set [1] was found to be 12.1 nM. The logP in [2] was found to be 3.4. The selectivity ratio at 16 h in data set [3] was determined as 3. Also, the pKa in data set [4] turned out to be 7.
On the same counts, the results for `CN(C)C(=O)N1CC(c2cc(F)ccc2F)=C[C@@]1(CCCNCC(F)(F)F)c1ccccc1` are 110 nM, above 3.2, 1 and 5.2.
In turn, `CN(C)C(=O)N1CC(c2cc(F)ccc2F)=C[C@@]1(CCCNCCF)c1ccccc1` displayed a half-maximal inhibitory concentration (IC50) in data set [1] of 10.2 nM. The same molecule displayed a lipophilicity (logP) in data set [2] of 2.6. The selectivity ratio at 16 h in data set [3] was found to be 32. In [4], the pKa was found to be 8.8.
`CN(C)C(=O)N1N=C(c2cc(F)ccc2F)C[C@@]1(CCCN)c1ccccc1` displayed a solubility in [5] above 12 mg/mL. This molecule gave an IC50 in data set [6] of 19300 nM. The selectivity ratio at 16 h in data set [3] was 490. Further, the pKa in data set [4] stood at 10.3.
`CCNCCC[C@@]1(c2ccccc2)C=C(c2cc(F)ccc2F)CN1C(=O)N(C)C` showed an IC50 in data set [1] of 10.2 nM. In [2], this molecule had a lipophilicity (logP) of 1.6. Further, the selectivity ratio at 16 h in [3] was above 135. In [4], this molecule returned a pKa of 10.7.
`CN(C)C(=O)N1CC(c2cc(F)ccc2F)=C[C@@]1(CC[C@H](N)C(F)F)c1ccccc1`: the IC50 was found to be 5.2 nM in [1], 15900 nM in data set [6], 24 nM in [8] and 123 nM in [9]. In [2], this molecule registered a logP of 3.2. In [5], the solubility is above 10 mg/mL. The selectivity ratio at 16 h in [3] stood at 5. The efflux ratio in the data set on MDR1 [7] is 2.5. Besides, the Papp with MDR1 [10] was determined as 38 ×10⁻⁶ cm/s.
As to `CN(C)C(=O)N1CC(c2cc(F)ccc2F)=C[C@@]1(CCCN)c1ccccc1`, the IC50 in data set [1] worked out at 2.2 nM; in [6] it was 7100 nM; in data set [9], 28000 nM. This molecule also gave a log partition coefficient (logP) in data set [2] of 1.1. The molecule also returned a solubility in [5] above 12 mg/mL. For the same molecule, the selectivity ratio at 16 h in [3] stood at 1200. In addition, the pKa in [4] is 10.3. Further, in the data set with MDR1 [7], the efflux ratio was found to be 18.5. Moreover, the Papp with MDR1 [10] is 4 ×10⁻⁶ cm/s.
